The record followed here is ChEMBL document CHEMBL1135478, “From imidazoles to pyrimidines: new inhibitors of cytokine release” (J Med Chem, 2002).

Some results are limits rather than exact numbers.

For assay [1], the target named is T1, MAP kinase p38 (Homo sapiens, UniProt O15264+Q15759+Q16539+P53778). The experiment in a line: Inhibition of Mitogen-activated protein kinase p38. In kind it is protein assay.
In assay [2] the target is T1, MAP kinase p38. As to the kind of experiment: Inhibition of p38 MAP kinase related interleukin (IL1-beta (cytokine) release from human whole blood. It counts as functional, tissue-based. In short, it runs like this: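 Human whole blood preincubated 15 min (37 °C, 5% CO₂) with compound from 70:30 Cremophor EL/ethanol stock dilutions (vehicle 1% in all samples). Stimulated with LPS (E. coli 026:B6), 1 µg/mL, 4 h, 37 °C. Reaction stopped on ice, then centrifuged. Supernatant IL-1β measured by ELISA. IC50 read from semilog plot of % reduction vs vehicle controls. At least duplicate.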

Assay [3] deals with T1, MAP kinase p38. The experiment in a line: Inhibition of p38 MAP kinase related TNF-alpha release from human whole blood. It counts as functional, tissue-based.
Assay [4] concerns the target T1, MAP kinase p38. As to the kind of experiment: Inhibition of p38 MAP kinase related TNF-alpha release from peripheral blood mononuclear cells (PBMC). In kind it is functional.
The target of assay [5] is T1, MAP kinase p38. The experiment in a line: Inhibition of p38 MAP kinase related interleukin (IL1-beta (cytokine) release from human peripheral blood mononuclear cells.

Broadly, the IC50 is the concentration that inhibits the measured activity by half. Read a high IC50 as weaker potency in that assay. In the case of `C[S+]([O-])c1ccc(CSc2nc(-c3ccc(F)cc3)c(-c3ccncc3)[nH]2)cc1` (stereo unspecified), the half-inhibitory concentration (IC50) at MAP kinase p38 [1] is 4 µM; against MAP kinase p38 [2] it was 2.78 µM; against MAP kinase p38 [3], 20.3 µM; against MAP kinase p38 [4], 3.65 µM; against MAP kinase p38 [5], 0.88 µM.

Consider `C[S+]([O-])c1cccc(CSc2nc(-c3ccc(F)cc3)c(-c3ccncc3)[nH]2)c1` (stereo unspecified), for which the IC50 amounted to 4.1 µM at MAP kinase p38 [2], 33.5 µM against MAP kinase p38 [3], 23.5 µM against MAP kinase p38 [4] and 1 µM against MAP kinase p38 [5].

For the molecule `C[S+]([O-])c1ccccc1CSc1nc(-c2ccc(F)cc2)c(-c2ccncc2)[nH]1` (stereo unspecified), the IC50 on MAP kinase p38 [2] was determined as 4 µM; against MAP kinase p38 [3], 47.5 µM; on MAP kinase p38 [4], 15 µM; at MAP kinase p38 [5] it was 0.9 µM.

Consider `CS(=O)(=O)c1ccc(CSc2ncc(-c3ccc(F)cc3)c(-c3ccncc3)n2)cc1`, for which the half-maximal inhibitory concentration (IC50) was above 100 µM against MAP kinase p38 [2], above 100 µM against MAP kinase p38 [3], 17.8 µM against MAP kinase p38 [4] and 7.7 µM against MAP kinase p38 [5].

With `C[S+]([O-])c1ccc(CSc2ncc(-c3ccc(F)cc3)c(-c3ccncc3)n2)cc1` (stereo unspecified), the IC50 was 36 µM on MAP kinase p38 [1]; 45.5 µM against MAP kinase p38 [2]; 95.5 µM on MAP kinase p38 [3]; 14.1 µM against MAP kinase p38 [4]; 5.6 µM on MAP kinase p38 [5].

Consider `C[S+]([O-])c1ccc(CSc2ncc(-c3ccc(F)cc3)c(-c3cccnc3)n2)cc1` (stereo unspecified), for which the IC50 at MAP kinase p38 [2] is above 100 µM; against MAP kinase p38 [3], above 100 µM; against MAP kinase p38 [4], 54 µM; against MAP kinase p38 [5], 75.5 µM.

On to `C[S+]([O-])c1cccc(CSc2ncc(-c3ccc(F)cc3)c(-c3ccncc3)n2)c1` (stereo unspecified), for which the IC50 against MAP kinase p38 [1] stood at 19 µM; against MAP kinase p38 [4], 6.5 µM; against MAP kinase p38 [5], 5.4 µM.

For `C[S+]([O-])c1ccc(CSc2nc(O)c(-c3ccc(F)cc3)c(-c3ccncc3)n2)cc1` (stereo unspecified), the IC50 on MAP kinase p38 [2] is above 100 µM; at MAP kinase p38 [3] it was above 100 µM; against MAP kinase p38 [4], 27 µM; against MAP kinase p38 [5] it was 25.5 µM.

In the case of `CSc1ccc(CSc2ncc(-c3ccc(F)cc3)c(-c3ccncc3)n2)cc1`, the IC50 against MAP kinase p38 [2] was above 100 µM; against MAP kinase p38 [3], above 100 µM; on MAP kinase p38 [4] it was 60 µM; against MAP kinase p38 [5] it was 7.4 µM.

Turning to `C[S+]([O-])c1ccc(CSc2ncc(-c3ccncc3)c(-c3ccc(F)cc3)n2)cc1` (stereo unspecified), the IC50 is above 100 µM at MAP kinase p38 [2], above 100 µM against MAP kinase p38 [3], 29.9 µM against MAP kinase p38 [4] and 17.8 µM against MAP kinase p38 [5].
